In one assay the test system is Aspergillus niger. The assay is described as follows: Minimum inhibitory concentration was evaluated in vitro againist P. As. niger 16404. Type of assay: functional. The essentials: (§1)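 Compounds in water, 50% Me₂SO–water or 100% Me₂SO. Disk-plate prescreen, with those active at 1000 μg/mL then titrated by autodilution. Fungi were grown in proteose peptone no. 3 maltose at 23 °C for 3-5 days. MIC was read as the lowest drug level showing no turbidity.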

A further assay concerns Candida albicans. Kind of assay: Minimum inhibitory concentration was evaluated in vitro againist P. Candida albicans 10231. Type of assay: functional. The procedure, abridged: as §1
The test system of another assay is Escherichia coli. Kind of assay: Minimum inhibitory concentration was evaluated in vitro againist Escherichia coli Vogel. Type of assay: functional. The procedure, abridged:
(§2)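 Compounds dissolved in water, 50% Me₂SO–water or 100% Me₂SO. They were first screened by disk-plate, and those active at 1000 μg/mL went on to the autotitration method using an automatic diluting device. Bacteria were inoculated into tryptose phosphate broth and incubated at 37 °C for 18-20 h. MIC is the lowest drug level giving complete absence of growth (turbidity).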

The test system of a further assay is Klebsiella pneumoniae. The assay is described as follows: Minimum inhibitory concentration was evaluated in vitro againist Klebsiella pneumoniae 39645. The format is functional. The procedure, abridged:
as §2

Another assay relates to Pseudomonas aeruginosa. Kind of assay: Minimum inhibitory concentration was evaluated in vitro againist P. Ps. aeruginosa MGH-2. The format is functional. The procedure, abridged:
as §2

The subject of another assay is Proteus mirabilis. The assay is described as follows: Minimum inhibitory concentration was evaluated in vitro againist Proteus mirabilis MGH-1. Type of assay: functional. The procedure, abridged: as §2
In a further assay the test system is Proteus vulgaris. The assay is described as follows: Minimum inhibitory concentration was evaluated in vitro againist Proteus vulgaris 9920. Type of assay: functional. The procedure, abridged:
as §2

In another assay the test system is Staphylococcus aureus. The assay is described as follows: Minimum inhibitory concentration was evaluated in vitro againist Staphylococcus aureus Smith. The format is functional. The procedure, abridged:
as §2

The next assay relates to Streptococcus pyogenes. Kind of assay: Minimum inhibitory concentration was evaluated in vitro againist P. Streptococcus pyogenes C-203. The format is functional. The essentials:
as §2

The next assay has as its system Trichophyton benhamiae. The assay is described as follows: Minimum inhibitory concentration was evaluated in vitro againist P. Trichophyton mentagrophytes 9129. The format is functional, Arthroderma benhamiae. The essentials: as §1

Bounds are passed on as bounds.

By MIC is commonly meant the smallest concentration in the dilution series that meets the test's criterion for growth inhibition. Read a high MIC as weaker potency. `CCCCCCCC(=O)NNC(=O)C[n+]1ccccc1`: the MIC against Aspergillus niger, against Candida albicans, in the assay with Escherichia coli, in the assay with Klebsiella pneumoniae, with Pseudomonas aeruginosa and with Proteus mirabilis was more than 1600 µM in each case. Also, the MIC with Proteus vulgaris was more than 1600 µM; with Staphylococcus aureus it was more than 1600 µM; with Streptococcus pyogenes it was 1600 µM; against Trichophyton benhamiae, more than 1600 µM.
`CCCCCCCCCCCC(=O)NNC(=O)C[n+]1ccccc1`: the MIC in the assay on Aspergillus niger worked out at 170 µM; in the assay with Candida albicans it was 170 µM; with Escherichia coli, 340 µM; in the assay on Klebsiella pneumoniae, 680 µM; against Pseudomonas aeruginosa it was 340 µM; against Proteus mirabilis it was 1400 µM. Further, the MIC against Proteus vulgaris is 680 µM; against Staphylococcus aureus, 85 µM; in the assay with Streptococcus pyogenes, 42 µM; in the assay with Trichophyton benhamiae it was 170 µM.
On to `CCCCCCCC/C=C\CCCCCCCC(=O)NNC(=O)C[n+]1ccccc1`, for which the MIC in the assay with Aspergillus niger was more than 34 µM; in the assay on Candida albicans, more than 17 µM; in the assay with Escherichia coli it was more than 69 µM; with Klebsiella pneumoniae, more than 69 µM; in the assay on Pseudomonas aeruginosa, more than 34 µM; in the assay with Proteus mirabilis, more than 69 µM. Also, the MIC was more than 69 µM against Proteus vulgaris, more than 17 µM with Staphylococcus aureus, 1.1 µM against Streptococcus pyogenes and more than 17 µM in the assay on Trichophyton benhamiae.
As to `CCCCCCCCCCCCCCCC(=O)NNC(=O)C[n+]1ccccc1`, the MIC in the assay on Aspergillus niger was 37 µM; against Candida albicans it was 18 µM; in the assay with Escherichia coli, more than 37 µM; against Klebsiella pneumoniae it was more than 74 µM; with Pseudomonas aeruginosa, more than 37 µM; against Proteus mirabilis, more than 74 µM. Further, the MIC with Proteus vulgaris is more than 74 µM; in the assay on Staphylococcus aureus it was 4.6 µM; against Streptococcus pyogenes, 9.1 µM; against Trichophyton benhamiae it was 37 µM.
On to `CCCCCCCCCCCCCCCCCC(=O)NNC(=O)C[n+]1ccccc1`, for which the MIC with Aspergillus niger is more than 34 µM; in the assay with Candida albicans, more than 17 µM; against Escherichia coli, more than 69 µM; against Klebsiella pneumoniae it was more than 69 µM; against Pseudomonas aeruginosa, more than 34 µM; in the assay on Proteus mirabilis, more than 69 µM. In addition, the MIC in the assay with Proteus vulgaris is more than 69 µM; in the assay on Staphylococcus aureus, more than 34 µM; in the assay with Streptococcus pyogenes, 1.1 µM; against Trichophyton benhamiae it was more than 17 µM.
`CCCCCCCCCC(=O)NNC(=O)C[n+]1ccccc1`: the MIC against Aspergillus niger is 1500 µM; with Candida albicans, 730 µM; in the assay on Escherichia coli it was more than 1500 µM; against Klebsiella pneumoniae it was more than 1500 µM; in the assay on Pseudomonas aeruginosa it was more than 1500 µM; against Proteus mirabilis, more than 1500 µM. For the same compound, the MIC is more than 1500 µM in the assay with Proteus vulgaris, 366 µM with Staphylococcus aureus, 370 µM with Streptococcus pyogenes and 1500 µM in the assay with Trichophyton benhamiae.
`CCCCCCCCCCCCCC(=O)NNC(=O)C[n+]1ccccc1`: the MIC was 39 µM against Aspergillus niger; 19.6 µM against Candida albicans; more than 39 µM with Escherichia coli; more than 79 µM in the assay on Klebsiella pneumoniae; more than 39 µM against Pseudomonas aeruginosa; more than 79 µM in the assay on Proteus mirabilis. Moreover, the MIC with Proteus vulgaris is more than 79 µM; in the assay on Staphylococcus aureus it was 19.6 µM; against Streptococcus pyogenes, 9.8 µM; against Trichophyton benhamiae, 39 µM.

For the origin of these results see ChEMBL document CHEMBL1121546, “Studies on antimicrobial agents. 1. Synthesis and relation between the antimicrobial activities and certain physicochemical properties of some N'-(pyridinoacetyl) fatty acid hydrazides” (1980).
